biological target: Adenosine receptor A2a (Rattus norvegicus, UniProt P30543); experiment: Displacement of [3H]-CGS- 21680 from Adenosine A2A receptor of rat striatal membrane; details: not given
Sequence (P30543 whole entry): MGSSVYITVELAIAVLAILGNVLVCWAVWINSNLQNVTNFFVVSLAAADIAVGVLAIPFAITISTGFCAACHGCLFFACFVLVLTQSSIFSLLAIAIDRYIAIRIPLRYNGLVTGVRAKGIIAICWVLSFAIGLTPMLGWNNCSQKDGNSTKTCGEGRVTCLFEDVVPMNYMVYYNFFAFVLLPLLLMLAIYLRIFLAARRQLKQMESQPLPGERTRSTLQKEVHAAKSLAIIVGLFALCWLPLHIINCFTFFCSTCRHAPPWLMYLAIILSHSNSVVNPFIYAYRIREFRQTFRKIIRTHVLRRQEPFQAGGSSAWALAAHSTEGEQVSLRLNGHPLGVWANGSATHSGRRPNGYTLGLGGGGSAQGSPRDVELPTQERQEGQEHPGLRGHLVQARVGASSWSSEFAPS

Ki [µM] | Structure (SMILES)
9.23 | CCOC(=O)C1=C(C)N=C(C)/C(=C(/O)OCC)C1/C=C/c1ccccc1 (stereo not given)
14.5 | CCOC(=O)C1=C(c2ccccc2)N=C(C)/C(=C(/O)OCC)C1CC (stereo not given)
3.15 | CCO/C(O)=C1\C(C)=NC(c2ccccc2)=C(C(=O)OCc2ccccc2)C1C (stereo not given)
7.89 | CCO/C(O)=C1\C(C)=NC(C)=C(C(=O)OC)C1CC (stereo not given)
2.4 | CCOC(=O)c1c(C)nc(-c2ccccc2)c(C(=O)OCC)c1/C=C/c1ccccc1

biological target: Adenosine receptor A2a (Rattus norvegicus) (UniProt P30543); experiment: Binding affinity for Adenosine A2A receptor in rat striatal membrane with [3H]-CGS- 21680; assay type: cell membranes; set-up: concentration or dose not given beside the values; details: Striatum
Sequence (P30543 whole entry): as above

Inhibition (at concentration M) [%] | Structure (SMILES)
37 | CCOC(=O)C1=C(c2ccc(C)cc2)N=C(C)/C(=C(/O)OCC)C1/C=C/c1ccccc1 (stereo not given)
< 10 | CCO/C(O)=C1\C(C)=NC(c2ccccc2)=C(C(=O)OCc2ccccc2)C1C#Cc1ccccc1 (stereo not given)
26 | CCOC(=O)C1=C(c2ccccc2)N=C(C)/C(=C(/O)OCC)C1C#Cc1ccccc1 (stereo not given)
< 10 | CCOC(=O)C1=C(c2ccccc2)N=C(C)/C(=C(/O)OCc2ccccc2)C1C#Cc1ccccc1 (stereo not given)
12 | CCOC(=O)C1=C(c2ccccc2)N=C(C)/C(=C(/O)OCC)C1C=C(c1ccccc1)c1ccccc1 (stereo not given)
15 | CCO/C(O)=C1\C(C)=NC(c2ccccc2)=C(C(=O)OCc2ccccc2)C1/C=C/c1ccccc1 (stereo not given)

biological target: Adenosine receptor A2a (Rattus norvegicus) (UniProt P30543); experiment: Inhibition of [3H]-CGS- 21680 binding to Adenosine A2A receptor of rat striatal membrane; set-up: concentration or dose not given beside the values; details: concentration not given here

Structure (SMILES) | inhibition [%]
CCOC(=O)C1=C(C)NC(C)=C(C(=O)OCc2ccccc2)C1/C=C/c1ccccc1 (stereo not given) | 14
CCO/C(O)=C1\C(C)=NC(c2ccccc2)=C(C(=O)OCc2ccccc2)C1/C=C/c1ccc([N+](=O)[O-])cc1 (stereo not given) | < 10
CCOC(=O)c1c(C)nc(-c2ccccc2)c(C(=O)OCc2ccccc2)c1C#Cc1ccccc1 | 43
CCOC(=O)C1=C(c2ccccc2)N=C(C)/C(=C(/O)OCc2ccccc2)C1/C=C/c1ccc([N+](=O)[O-])cc1 (stereo not given) | < 10

Further lines, results first:

inhibition [%] | Structure (SMILES)
33 | CCOC(=O)C1=C(c2ccccc2)N=C(C)/C(=C(/O)OCC)C1/C=C/c1ccc([N+](=O)[O-])cc1 (stereo not given)
35 | CCOC(=O)C1=C(c2ccoc2)N=C(C)/C(=C(/O)OCC)C1/C=C/c1ccccc1 (stereo not given)
< 10 | CCOC(=O)C1=C(c2ccc(OC)cc2)N=C(C)/C(=C(/O)OCC)C1/C=C/c1ccccc1 (stereo not given)
12 | CCOC(=O)C1=C(c2ccc(Cl)cc2)N=C(C)/C(=C(/O)OCC)C1/C=C/c1ccccc1 (stereo not given)
< 10 | CCOC(=O)C1=C(c2ccccc2)N=C(C)/C(=C(/O)OCC)C1/C=C/c1ccccc1[N+](=O)[O-] (stereo not given)
17 | CCOC(=O)C1=C(c2ccccc2)N=C(C)/C(=C(/O)OCC)C1/C=C/c1ccccc1OC (stereo not given)
< 10 | CCOC(=O)C1=C(c2ccsc2)N=C(C)/C(=C(/O)OCC)C1/C=C/c1ccccc1 (stereo not given)

biological target: T1, Adenosine receptor A1 (Rattus norvegicus) (UniProt P25099); experiment: Binding affinity for Adenosine A1 receptor in rat cerebral cortex membrane with [3H](R)-PIA.; assay type: cell membranes; details: concentration not given here
T1 sequence (whole entry): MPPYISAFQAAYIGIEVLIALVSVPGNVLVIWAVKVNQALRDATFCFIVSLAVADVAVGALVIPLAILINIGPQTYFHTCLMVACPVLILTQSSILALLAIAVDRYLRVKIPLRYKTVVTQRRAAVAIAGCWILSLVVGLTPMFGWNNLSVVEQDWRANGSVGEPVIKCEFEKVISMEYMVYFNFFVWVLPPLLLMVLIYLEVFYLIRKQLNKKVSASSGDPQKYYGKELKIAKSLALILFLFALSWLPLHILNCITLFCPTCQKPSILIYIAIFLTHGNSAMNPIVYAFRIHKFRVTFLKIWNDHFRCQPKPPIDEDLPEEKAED
In short: (§1)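 Rat cerebral cortex membranes prepared with adenosine deaminase (3 units/mL), preincubated 30 min at 30 °C, with deaminase also present during incubation with [3H]-(R)-PIA. Competitor used at five or more concentrations spanning 3 orders of magnitude.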

inhibition [%] | Structure (SMILES)
33 | CCO/C(O)=C1\C(C)=NC(c2ccccc2)=C(C(=O)OCc2ccccc2)C1/C=C/c1ccc([N+](=O)[O-])cc1 (stereo not given)
< 10 | CCOC(=O)C1=C(c2ccccc2)N=C(C)/C(=C(/O)OCc2ccccc2)C1/C=C/c1ccc([N+](=O)[O-])cc1 (stereo not given)

tested on: not listed separately; experiment: Relative affinities for rat adenosine A1 and human adenosine A3 receptors; details: not given
In short: (§2)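 Ratio of Ki values: rat A1 ([3H]-(R)-PIA, rat cortical membranes) over human A3 ([125I]AB-MECA, HEK-293 membranes), each Ki derived by Cheng-Prusoff from competition curves.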

Selectivity ratio | Structure (SMILES)
1.7 | CCOC(=O)c1c(C)nc(-c2ccccc2)c(C(=O)OCC)c1C

tested on: not listed separately; experiment: Relative binding affinities for rat adenosine A1 and human adenosine A3 receptors; Selectivity ratio; details: not given; in short: as §2

Ratio | Structure (SMILES)
4.2 | CCOC(=O)c1c(C)nc(-c2ccccc2)c(C(=O)OCc2ccccc2)c1C#Cc1ccccc1
24 | CCOC(=O)C1=C(C)NC(C)=C(C(=O)OC)C1/C=C/c1ccccc1 (stereo not given)

biological target: T1, Adenosine receptor A1 (Rattus norvegicus); experiment: Binding affinity for Adenosine A1 receptor of rat cerebral cortex membrane with [3H](R)-PIA.; assay type: tissue-based; details: not given; in short: as §1

Inhibition (at concentration M) [%] | Structure (SMILES)
< 10 | CCOC(=O)C1=C(c2ccccc2)N=C(C)/C(=C(/O)OCc2ccccc2)C1/C=C/c1ccccc1 (stereo not given)

biological target: T1, Adenosine receptor A1 (Rattus norvegicus); experiment: Binding affinity for Adenosine A1 receptor in rat cerebral cortex membrane with [3H]-(R)-PIA.; assay type: cell membranes; details: not given; in short: as §1

Inhibition (at concentration M) [%] | Structure (SMILES)
24 | CCOC(=O)C1=C(c2ccccc2)N=C(C)/C(=C(/O)OCc2ccccc2)C1C#Cc1ccccc1 (stereo not given)
35 | CCO/C(O)=C1\C(C)=NC(c2ccccc2)=C(C(=O)OCc2ccccc2)C1/C=C/c1ccccc1 (stereo not given)
